# Compounds with a hit are over-represented: about 1.7% of the library has one in this group of screens.
# VIM-2 inh: VIM-2 metallo-beta-lactamase inhibitors, primary screen, biochemical, epi-absorbance readout, Pseudomonas aeruginosa enzyme | purified VIM-2, nitrocefin hydrolysis, epi-absorbance fluorescence | 0.89% of 290,000 active | AID 1527, 2009 | inhibition, % at 5.6 µM;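 active = inhibition above the mean of all tested compounds plus 3 SD, cutoff set per screening run, cut at about 7.5% in these data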;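 note: red hydrolysis product quenches plate fluorescence so inhibitors raise well fluorescence; 0% = enzyme with DMSO and 100% = DMSO without enzyme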
# procasp3 activ: activators of human procaspase-3 D3A mutant, primary screen, biochemical, absorbance, PC-3 D3A mutant, single concentration. AID 463141, 2010. recombinant procaspase-3 D3A, Ac-DEVD-pNA absorbance 405 nm. activation, % at 8.5 µM. 0.11% of 330,000 active. Caspase-3 (Homo sapiens), P42574;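 active = activation above the mean of all tested compounds plus 3 SD, cut at about 21% in these data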;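 note: 0% = DMSO alone and 100% = DMSO wells spiked with extra 5 µM PC-3 D3A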
#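 assay system = Procaspase-3 D3A mutant | signal = absorbance at 405 nm, 0 and 120 min | times = 1 h preincubation plus 2 h reaction at 25 °C | repeats = single replicate | read-out = % activation between DMSO and enzyme-spiked controls | medium = Zinc-free HEPES saline buffer with Triton X-100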
# Neddylation inh: inhibitors of cullin neddylation, primary screen, biochemical, TR-FRET, uHTS, NAE and Ubc12; calls only at 25 µM; AID 651699, 2012; 0.58% of 360,000 active; in the data active = inhibition above about 36%
# Target sequence (P61081 whole entry, looked up): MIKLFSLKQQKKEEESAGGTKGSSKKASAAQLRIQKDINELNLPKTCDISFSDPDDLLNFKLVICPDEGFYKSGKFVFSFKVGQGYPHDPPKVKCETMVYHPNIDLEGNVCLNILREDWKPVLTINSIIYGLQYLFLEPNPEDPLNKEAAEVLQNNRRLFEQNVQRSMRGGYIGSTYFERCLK
# Target sequence (Q13564 whole entry, looked up): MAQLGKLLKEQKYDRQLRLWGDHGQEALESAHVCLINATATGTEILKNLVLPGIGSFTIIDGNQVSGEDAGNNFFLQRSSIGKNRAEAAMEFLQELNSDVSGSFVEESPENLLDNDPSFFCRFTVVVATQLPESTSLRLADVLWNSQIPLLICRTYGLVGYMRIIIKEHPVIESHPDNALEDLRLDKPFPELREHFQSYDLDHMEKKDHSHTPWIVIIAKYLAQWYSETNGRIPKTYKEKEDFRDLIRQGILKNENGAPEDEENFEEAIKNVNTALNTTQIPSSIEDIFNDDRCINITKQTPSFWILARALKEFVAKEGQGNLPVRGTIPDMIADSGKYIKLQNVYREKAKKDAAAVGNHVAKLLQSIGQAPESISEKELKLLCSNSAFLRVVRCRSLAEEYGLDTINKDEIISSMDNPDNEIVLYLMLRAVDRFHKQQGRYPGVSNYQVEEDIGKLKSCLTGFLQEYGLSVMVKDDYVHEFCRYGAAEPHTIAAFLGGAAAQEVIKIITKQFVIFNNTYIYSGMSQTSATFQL
# IMP-1 inhibitor: IMP-1 metallo-beta-lactamase inhibitors, primary screen, biochemical, epi-absorbance readout, Pseudomonas aeruginosa enzyme; purified IMP-1, nitrocefin hydrolysis, epi-absorbance fluorescence; inhibition, % at 5.6 µM; 0.45% of 290,000 active;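 active = inhibition above the mean plus 3 SD of all compounds in the same screening run, cut at about 4.5% in these data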;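 note: 0% = IMP-1 with DMSO and 100% = DMSO wells lacking enzyme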
#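 assay system = purified recombinant IMP-1 metallo-beta-lactamase enzyme | schedule = 15 min preincubation plus 25 min reaction at 25 °C | signal = Epi-absorbance fluorescence, 480 nm excitation, 530 nm emission | read-out basis = percent inhibition from optical density relative to buffer-blank wells | controls = IMP-1 with DMSO as 0%, enzyme-free DMSO as 100%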
# proCasp7 act: procaspase-7 activators, primary screen, counter-screen for procaspase-3 activator project, biochemical, absorbance, HTS, human; Caspase-7 (Homo sapiens), P55210; recombinant procaspase-7, Ac-DEVD-pNA absorbance 405 nm; D23A/D198A/D206A triple mutant, cannot self-cleave; scale: DMSO 0, 5 µM enzyme 100; activation, % at 8.5 µM; 0.093% of 330,000 active; AID 463210, 2010;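 active = percent activation above the screen-wide mean plus 3 SD, cut at about 25% in these data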
#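 Assay system: Uncleavable procaspase-7 mutant enzyme / Input: 2 µM procaspase-7 mutant as dispensed / Dosing: single nominal 8.5 µM compound dose, 0.8% DMSO final / Timing: 1 h enzyme–compound preincubation and 2 h substrate reaction, both 25 °C / Detection: p-Nitroaniline absorbance at 405 nm, read at 0 and 120 min / Replication: singlicate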
# PolyA inhibitor: polyadenylation inhibitors in yeast reporter cells, primary screen, luminescence, S. cerevisiae | 0.02% of 300,000 active | S. cerevisiae SKY197-pL101 polyadenylation reporter, beta-gal luminescence; efflux-impaired pdr1/pdr3 knockout yeast; score 100 = 6 SD above DMSO | activity score, % at 12 µM | AID 1875, 2009;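 active = lowest replicate activity score at least 50, where 100 means six control SD above control mean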;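 note: yeast exposed to compound for 9 h at 30 °C; higher score means more reporter readthrough which indicates perturbed polyadenylation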
# * hit, by the source's call; i = inactive; . = no result shown; + = active, no number.
SMILES,VIM-2 inh,procasp3 activ,Neddylation inh,IMP-1 inhibitor,proCasp7 act,PolyA inhibitor
COc1ccc(CCNC(=O)c2cc3c(=O)n4ccccc4nc3n(CCCN3CCOCC3)c2=N)cc1,10*,-4,i,-4,-9,-2
COC(=O)c1ccccc1NC(=O)c1sc(N)nc1C,10*,-16,i,-5,-1,.
Cc1ccc(C(=O)N/C(=C\c2ccc([N+](=O)[O-])cc2)C(=O)NCCc2ccccc2)cc1,-2,7,i,-3,-13,-1
CN(c1ccc(F)cc1)S(=O)(=O)c1ccc2[nH]cc(C(=O)O)c(=O)c2c1,-1,5,i,-2,1,.
S=C(Nc1ccc2nc(-c3ccccn3)c(-c3ccccn3)nc2c1)N1CCCCC1,-2,.,+,-2,.,.
Cc1ccc(NC(=O)c2ccc(=O)n(CC(=O)Nc3c(C)cc(C)cc3C)n2)cc1,-2,-5,i,1,-2,14
Cc1ccc(/C=C2\SC(=S)N(c3cccnc3)C2=O)o1,1,-10,i,5.9*,-20,19
Cc1ccc(-c2c(NCCc3ccccc3)c(=O)c2=O)cc1,-1,-1,i,5.3*,-1,-13
O=C(Cn1c(=O)oc2cc(S(=O)(=O)N3CCCC3)ccc21)NCc1ccc(F)cc1,7.9*,-7,i,-5,8,-12
O=S(=O)(c1ccc(Cl)c(NC(=S)N/N=C/c2c(F)cccc2F)c1)N1CCOCC1,10*,-6,i,-3,-4,-9
CCn1c(-c2nn(C)cc2Cl)n[nH]c1=S,2,-3,i,-4,-7,-11
NC(=O)N/N=C/c1cn(-c2ccccc2)nc1-c1cccs1,-2,-6,i,-2,-3,5
COC(=O)c1cc(N=C(N)N=C(N)N)cc(C(=O)OC)c1,9.0*,0,i,-3,0,-3
O=C(NCc1cccc(Br)c1)C1CC2Cn3c(nc4ccccc43)C2N1Cc1ccccc1 (stereo unspecified),.,-3,i,.,-9,-1
COc1ccccc1OCC(=O)NNC(=O)c1ccc(F)c(S(=O)(=O)N2CCOCC2)c1,.,0,i,.,-5,.
CSc1nc(N(CCO)CCO)c2sc3nc(-c4ccco4)c4c(c3c2n1)CCC4,1,.,i,12*,.,25
CN1CCCN(c2cc(-c3ccc4ccccc4c3)nc3ccnn23)CC1,.,.,+,.,.,.
COc1cccc(/C=N/N(C)C2=NS(=O)(=O)c3ccccc32)c1O,9.5*,-1,i,-2,5,-14
COC(=O)c1cc(C#N)c(Oc2ccc(F)cc2)nc1C,-3,-7,i,0,-1,-11
COc1cccc2c1C(=O)c1ccc3ccccc3c1C2=O,1,-8,i,13*,-8,3
CCCCN(CC)CCNC(=O)c1cc2c(-c3ccccc3F)nn(C)c2s1,9.3*,11,.,-2,-2,17
COc1cccc(Nc2nc3ccccc3nc2NS(=O)(=O)c2ccc(NC(C)=O)cc2)c1,-2,4,+,-4,3,-11
O=C(O)c1cc(N/N=C/c2ccc(N3CCOCC3)cc2)ccc1Cl,0,-1,i,0,-8,-18
CC(C)(C)C(=O)NC(=S)Nc1ccccc1C(=O)Nc1ccccc1,-1,-2,i,17*,7,3
OCCN1CCN(c2nc(-c3ccccc3O)nc3ccccc23)CC1,11*,3,i,-2,-9,14
SMILES,VIM-2 inh,procasp3 activ,Neddylation inh,IMP-1 inhibitor,proCasp7 act,PolyA inhibitor
COc1cccc(-c2ccc(C#N)c(=O)[nH]2)c1,-1,-3,+,-3,-2,-8
CC1=CC(C)(C)N(C(=O)CNC2CCCC2)c2cc(C)ccc21,-5,1,i,34*,6,-4
Cc1ccc(-c2cc(C(=O)NCc3ccco3)c3ccccc3n2)o1,-1,2,i,-1,-29,2
CCc1nc(CNC(=O)c2cc(OC)c(OC)c(OC)c2)no1,-1,10,i,-2,-20,9
CSc1ccccc1NC(=O)CN(C)C(=O)Cn1c(=O)oc2ccccc21,.,13,i,.,5,4
COC(=O)CSc1ncnc2c1cnn2Cc1ccccc1,-4,-6,i,-5,1,-12
Cc1cccc(NC(=S)NNC(=O)CCn2nc(C)c([N+](=O)[O-])c2C)c1,8.2*,-9,i,-7,-11,10
O=C(O)CCc1ccc(-c2ccccc2)n1CC1CCCO1 (stereo unspecified),-3,-2,+,-5,8,-5
Cc1cccc(N=C2NC(=O)/C(=C/C=C/c3ccco3)S2)c1C,-2,-6,i,4.8*,-8,18
Cc1cc(=O)oc2c(C)c(OC(C)C(=O)NCCCN3CCOCC3)ccc12 (stereo unspecified),-3,-7,i,-3,10,-7
COc1ccc(OC)c(C=NNC(=O)c2ccccc2NS(=O)(=O)c2cccs2)c1,.,-8,+,.,5,.
CCNc1nc(NCC)nc(N/N=C/c2ccc(Br)cc2)n1,-2,-3,i,0,5,-23
Cc1ccc(CN(Cc2ccco2)C(=O)c2ccco2)cc1,-4,7,i,-5,2,-6
CCc1c(C)c(C#N)c2nc3ccccc3n2c1NCCOC,5,-8,+,-2,0,-5
COc1ccc(NC(=O)CSCC(=O)N(C)CCOc2ccc(Cl)cc2)cc1,.,-3,i,.,5,5
CCOc1ccc(CN(C)CC(=O)NCc2ccccc2)cc1,1,-2,i,0,2,-1

# Assay outcomes from PubChem.
